# Source: PubChem BioAssay (several laboratories)
# PMI act satM6P: activators of human phosphomannose isomerase at near-saturating mannose 6-phosphate | P34949 | AID 1216 | actives 0.34% (n = 190,000) | coupled PMI enzyme assay, resazurin fluorescence, 20 min; hits give high values; 1 = untreated enzyme, 0 = substrate-free blank | activation factor at 20 µM;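 active = activation factor of 2 or more at 20 µM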
#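 Test system: human phosphomannose isomerase with PGI, G6PDH, diaphorase coupling enzymes; amount: 15 ng/mL PMI; incubation: enzyme reaction with compound 20 min at room temperature; technique: resorufin fluorescence (Ex 544/Em 590 nm) from resazurin via diaphorase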
# p47phox inh: p47phox (human) inhibition; p47phox/p22phox peptide binding, fluorescence polarization, 2 h; actives 0.53% (n = 220,000); inhibition, % at 24.7 µM; AID 1274; P14598;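 active = inhibition above about 30%, limit read from the data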;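 note: 0% = p47phox with labelled peptide and 100% = labelled peptide alone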
# Target sequence (P14598 whole entry, looked up): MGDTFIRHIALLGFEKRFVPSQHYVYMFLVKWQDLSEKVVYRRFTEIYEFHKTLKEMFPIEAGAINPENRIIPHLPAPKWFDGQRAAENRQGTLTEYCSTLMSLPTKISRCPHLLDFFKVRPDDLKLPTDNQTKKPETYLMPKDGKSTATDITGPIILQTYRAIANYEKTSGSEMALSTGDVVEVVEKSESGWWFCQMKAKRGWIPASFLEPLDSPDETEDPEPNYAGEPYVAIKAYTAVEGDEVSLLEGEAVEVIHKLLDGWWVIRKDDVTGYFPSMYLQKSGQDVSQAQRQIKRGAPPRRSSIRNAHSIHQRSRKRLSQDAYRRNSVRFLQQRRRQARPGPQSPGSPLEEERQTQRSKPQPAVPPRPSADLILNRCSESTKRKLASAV
# Avidin bead fluor: avidin bead compound fluorescence profile. Avidin beads, compound fluorescence 488/530 nm, flow cytometry; hits give high values. fluorescence (KMESF) at 10 µM. actives 0.38% (n = 220,000). AID 1775; in the data active = fluorescence above about 47
# GSH bead fluor: compound fluoresces at 488/530 nm on GSH beads; GSH beads flow cytometry, compound fluorescence 488/530 nm; hits give high values; fluorescence (KMESF) at 10 µM; actives 0.25% (n = 190,000); AID 1776; in the data active = fluorescence above about 89;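 note: glutathione beads carrying GST-tagged Bcl family fusion proteins plus one bare bead set; values are compound well signal with DMSO vehicle wells as background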
# Diaph act CS: activates diaphorase or chemically reduces, flagging diaphorase assay artifacts; Diaphorase/resazurin coupled assay, resorufin fluorescence, 16 min; hits give high values; 1 = vehicle wells, 0 = NADH-free wells; activation factor at 20 µM; actives 0.005% (n = 190,000); AID 1229;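 active = diaphorase activity raised at least twofold by the compound at 20 µM; inactive = activation factor below 2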
#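 test system = bacterial diaphorase enzyme (C. kluyveri) | quantity = enzyme 0.07 U/mL final | reagent = NADH substrate 0.114 mM plus resazurin dye 0.1 mM, final | incubation = 16 min enzyme reaction, ambient temperature | buffer or medium = HEPES pH 7.4 buffer with MgCl2 and Tween 20 | signal = fluorescence of resorufin, 544 nm excitation, 590 nm emission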
# PMI act: increases human mannose-6-phosphate isomerase activity | P34949 | purified human PMI, coupled resazurin fluorescence, 20 min; hits give high values; 1 = vehicle control, 0 substrate-free wells | activation factor at 20 µM | actives 0.005% (n = 190,000) | AID 1214;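 active = activation factor of 2 or more at 20 µM, relative to plate controls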
# * hit, by the source's call; / = no result shown; ! = not active in a repeat. An excerpt weighted towards active compounds, which were near 1.4% of everything screened.
SMILES,PMI act satM6P,p47phox inh,Avidin bead fluor,GSH bead fluor,Diaph act CS,PMI act
CC(=O)Nc1ccc(NC2=C(Cl)C(=O)c3ccccc3C2=O)cc1,0.4,11.7,13,13,0.9,1
Cn1nc(CC(=O)NCc2cccc3ccccc23)c2ccccc2c1=O,1.1,-1.3,7,15,1,1
Cn1c(SCC(=O)NC2CC2)nnc1-c1cccc(NC(=O)c2ccccc2F)c1,0.9,-0.3,11,13,0.9,1
C=CCn1c(SCC(=O)Nc2cccc3ccccc23)nnc1-c1cnccn1,0.9,-5.8,51*,14,0.9,0.9
Cc1nn(C)c(C(=O)Nc2ccn(Cc3c(F)c(F)cc(F)c3F)n2)c1[N+](=O)[O-],1.1,149.8*,23,12,1,1
CCN1CN(CCc2ccccc2)CNC1=S,1,-8.0,6,10,0.9,1
FC(F)(F)c1cccc(NC(=S)N(CCCN2CCCC2)Cc2cccn2Cc2ccc(Cl)cc2)c1,0.9,35.4*,17,12,1.1,0.9
CCc1cccc(CC)c1NC(=O)COC(=O)CC1c2ccccc2CCN1S(=O)(=O)c1ccccc1 (centres undefined),0.9,-13.0,78*,12,0.7,0.8
CCOc1ccc(C(=O)Nc2cc(-c3nc4ccccc4[nH]3)ccc2Cl)cc1[N+](=O)[O-],1,-6.3,15,8,0.8,0.8
Cc1ccc(OCC(=O)N2CCCc3ccccc32)cc1,1,-6.8,7,140*,1,1.1
Cc1ccc(NC2=C(NCCO)C(=O)c3ccccc3C2=O)cc1,0.5,-3.7,49*,11,0.5,0.8
CC(=O)Nc1ccccc1C(=O)C(=O)NCCc1ccccc1,1,-5.0,8,13,1,1
CC(C)(C)NC(=O)C(Cc1ccccc1)NS(=O)(=O)c1ccc2c(c1)CCC(=O)N2 (centres undefined),1,-2.1,15,18,1,1
Cc1ccc(OCC(=O)NNC(=O)Cn2nnc(-c3ccccc3)n2)cc1,1.1,4.1,10,25,1,1.1
OC1CCCN(Cc2ccc3ccc4cccc5ccc2c3c45)C1 (centres undefined),0.9,-5.3,142*,24,1,0.9
CN(C1=C(NC(=O)c2ccc(Cl)cc2)C(=O)c2ccccc2C1=O)c1ccccc1,0.7,8.6,18,15,0.6,0.7
N#CCCN(Cc1cccnc1)C(=S)Nc1ccccc1Cl,1,36.6*,18,9,0.8,0.9
NC(=O)C1CCN(Cc2nc3cc(Cl)ccc3c(=O)[nH]2)CC1,1,-15.3,9,12,0.8,1
CCn1c(N)c(C(=O)NC)sc1=S,0.8,-19.8,8,87*,0.9,0.3
CC(C)NC(=O)c1ccc(COCC(F)(F)C(F)F)cc1,1.1,-4.7,13,33,1,1.1
CCCn1c(=C(C#N)C#N)s/c(=C2\C=Cc3ccccc3N2CC)c1=O,1,36.9*,8,55,1,1
COC(=O)c1ccccc1NC1=C/C(=N\S(=O)(=O)c2cccs2)c2ccccc2C1=O,1.3,182.6*,14,11,0.8,1
O=C(Nc1ccc(Nc2ccncc2)cc1)c1ccc(Nc2ccnc3ccc([N+](=O)[O-])cc23)cc1,/,46.2*,-1,/,/,/
COc1ccc(N=C2O/C(=C/c3sc(=S)n(CC4CCCO4)c3O)N=C2C#N)cc1 (centres undefined),/,42.5*,6,/,/,/
COc1ccc(Br)cc1CNC(=O)Nc1cccs1,1,97.6*,4,30,0.8,0.9
SMILES,PMI act satM6P,p47phox inh,Avidin bead fluor,GSH bead fluor,Diaph act CS,PMI act
COc1ccc(/C=C2\Sc3ccc(C(=O)NCc4cccnc4)cc3N(C)C2=O)cc1OC,1,-9.8,6,19,1,1
CCC(=O)n1nc(-c2ccco2)nc1N,1,-4.7,26,10,0.9,1.1
Cc1ccc(NC(=S)NC2CC3CCC(C2)N3Cc2ccco2)c(C)c1 (centres undefined),0.9,37.5*,16,17,0.8,0.8
COc1cccc(Oc2cn[nH]c2-c2ccc(O)cc2O)c1,0.9,-19.5,8,43,0.9,0.9
O=C(O/N=C1\CCS(=O)(=O)c2sccc21)c1ccc(F)cc1,1.1,-9.1,23,10,0.9,1.1
CCCC1CCC(c2ccc(C(=O)NN)cc2)CC1 (centres undefined),0.9,-4.4,3,11,0.8,0.8
O=C(COC(=O)Cn1cnc2ccccc21)NCCC1=CCCCC1,1.1,-11.0,8,257*,0.9,1
Cc1ccc[n+](-c2nc3ccccc3nc2C(=C=[N-])C#N)c1,0.5,-14.6,61*!,11,0.8,0.7
CNC[C@H](O)c1cccc(O)c1,1,-5.5,11,21,0.9,1
O=C(O)C1CC=CCC1C(=O)Nc1cccc(Cl)c1 (centres undefined),1,-10.2,7,277*,0.9,1
COc1ccc(CNC(=O)C2CC(c3ccccc3[N+](=O)[O-])=NO2)cc1 (centres undefined),1.1,-4.6,32,13,0.9,1.1
COc1cc(S(=O)(=O)N(Cc2cccs2)CC2CCCO2)ccc1-n1cnnn1 (centres undefined),1,-9.2,50*,17,0.8,1
COC(=O)CSc1cc(C(=O)c2nccn2C)c2ccccc2n1,0.9,1.1,8,271*,0.8,1
CN(C)c1ccc(/C=C/C(=O)c2cc(Cl)ccc2O)cc1,/,79.0*,4,/,/,/
COc1cc(OC)c2ccc(=O)oc2c1C(CCN1CCN(c2ccccc2)CC1)c1ccc(N(C)C)cc1 (centres undefined),/,93.9*,8,/,/,/
N#CC1=C(N)OC2=C(C(=O)CC(c3ccccc3)C2)C1c1cccnc1 (centres undefined),1.2,1.7,3,25,1.2,1.1
Cc1ccc([N+](=O)[O-])cc1S(=O)(=O)N1CCNCC1,1,-1.8,11,12,0.9,1.1
CCOc1ccc(CC(=O)C2C(=O)CCCC2=O)cc1OCC,2.1*,-8.1,17,10,1,1.4
Cc1c(C(=O)NCc2ccccn2)oc2ccc(S(=O)(=O)N3CCOCC3)cc12,0.9,50.4*,8,11,0.8,0.9
COc1ccc(C(C(=O)NC2CCCCC2)N(Cc2ccco2)C(=O)CNC(=O)c2ccco2)cc1 (centres undefined),/,-2.0,21,17,/,/
C=C(C)c1cccc(C(C)(C)NC(=O)N2CCCC(C)C2)c1 (centres undefined),0.9,-14.0,8,20,0.9,0.9
